Reference: ChEMBL document CHEMBL4732146, “Nitric oxide-donating and reactive oxygen species-responsive prochelators based on 8-hydroxyquinoline as anticancer agents” (Eur J Med Chem, 2021)
Calls of active or inactive are those of the source. The rule behind the calls is not given here.

How the values were obtained:
[1] = Metal chelating activity assessed as compound-Cu2+ complex formation measured after 40 mins by calcein dye based fluorescence assay; settings: dose 10-50 µM
Summary of the method: (§1)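 Calcein (10 µM) in 50 mM HEPES was quenched by 10 µM CuCl₂ (or FeCl₃ for the Fe³⁺ arm). Chelator was added from DMSO stock to a final 10 or 50 µM and incubated 40 min at room temperature. Recovery rate was calculated from fluorescence (λex 485 / λem 520 nm); n = 3.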

[2] = Metal chelating activity assessed as compound-Fe3+ complex formation measured after 40 mins by calcein dye based fluorescence assay; settings: dose 10-50 µM; summary of the method: as §1
[3] = Drug metabolism in human PANC-1 cells assessed as nitric oxide release at 10 uM measured after 8 hrs by Griess assay; type: ADME, cell-based; settings: panc-1, 8 h
Summary of the method: (§2)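 Cells exposed 8 h to 10 µM compound. Nitrite measured by Griess reagent kit at 540 nm against a NaNO₂ calibration curve. Mean ± SD, n = 3.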

[4] = Drug metabolism in human SW1990 cells assessed as nitric oxide release at 10 uM measured after 8 hrs by Griess assay; type: ADME, cell-based; settings: sw1990, 8 h; summary of the method: as §2
[5] = test system: A549; test: Cytotoxicity against human A549 cells assessed as reduction in cell viability at 10 to 20 uM measured after 48 hrs by MTT assay; type: functional, cell-based; settings: dose 10-20 µM
[6] = test system: HeLa; test: Cytotoxicity against human HeLa cells assessed as reduction in cell viability at 10 to 20 uM measured after 48 hrs by MTT assay; type: functional, cell-based; settings: dose 10-20 µM
[7] = test system: HepG2; test: Cytotoxicity against human HepG2 cells assessed as reduction in cell viability at 10 to 20 uM measured after 48 hrs by MTT assay; type: functional, cell-based; settings: dose 10-20 µM
Summary of the method: (§3)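 MTT assay with 48 h compound exposure at 10 or 20 µM. Cells seeded 6 × 10⁴ per well and grown 24 h beforehand. MTT 4 h, DMSO solubilisation, A490 read. Percent cell death given as mean ± SD, n = 3.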

[8] = test system: MCF7; test: Cytotoxicity against human MCF7 cells assessed as reduction in cell viability at 10 to 20 uM measured after 48 hrs by MTT assay; type: functional, cell-based; settings: dose 10-20 µM; summary of the method: as §3
[9] = test system: PANC-1; test: Cytotoxicity against human PANC-1 cells assessed as reduction in cell viability at 10 uM measured after 48 hrs by MTT assay; type: functional, cell-based; summary of the method: as §3
[10] = test system: PANC-1; test: Cytotoxicity against human PANC-1 cells assessed as reduction in cell viability at 20 uM measured after 48 hrs by MTT assay relative to control; type: functional; summary of the method: as §3
[11] = test system: A549; test: Cytotoxicity against human A549 cells assessed as reduction in cell viability measured after 48 hrs by MTT assay; type: functional, cell-based; settings: A549, 48 h
[12] = test system: HeLa; test: Cytotoxicity against human HeLa cells assessed as reduction in cell viability measured after 48 hrs by MTT assay; type: functional, cell-based
[13] = test system: HepG2; test: Cytotoxicity against human HepG2 cells assessed as reduction in cell viability measured after 48 hrs by MTT assay; type: functional, cell-based; settings: HepG2, 48 h
Summary of the method: (§4)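 Cells seeded 6 × 10⁴ per well, cultured 24 h at 37 °C under 5% CO₂, then exposed to compound for 48 h, with or without 50 µM CuCl₂ or FeCl₃ co-incubation. MTT added for 4 h at 37 °C, formazan dissolved in DMSO, A490 read. IC50 reported as mean (SD), n = 3.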

[14] = test system: MCF7; test: Cytotoxicity against human MCF7 cells assessed as reduction in cell viability measured after 48 hrs by MTT assay; type: functional, cell-based; settings: MCF7, 48 h; summary of the method: as §4
[15] = test system: PANC-1; test: Cytotoxicity against human PANC-1 cells assessed as reduction in cell viability measured after 48 hrs by MTT assay; type: functional, cell-based; settings: PANC-1, 48 h; summary of the method: as §4
[16] = test system: HCT-116; test: Cytotoxicity against human HCT-116 cells assessed as reduction in cell viability measured after 48 hrs by MTT assay; type: functional, cell-based; settings: HCT-116, 48 h; summary of the method: as §4
[17] = test system: PC-3; test: Cytotoxicity against human PC-3 cells assessed as reduction in cell viability measured after 48 hrs by MTT assay; type: functional, cell-based; settings: PC-3, 48 h; summary of the method: as §4
[18] = test system: SW1990; test: Cytotoxicity against human SW1990 cells assessed as reduction in cell viability measured after 48 hrs by MTT assay; type: functional, cell-based; settings: SW1990, 48 h; summary of the method: as §4
[19] = test system: A549; test: Cytotoxicity against human A549 cells assessed as reduction in cell viability measured after 48 hrs in presence of CuCl2 by MTT assay; type: functional, cell-based; settings: A549, 48 h
[20] = test system: HeLa; test: Cytotoxicity against human HeLa cells assessed as reduction in cell viability measured after 48 hrs in presence of CuCl2 by MTT assay; type: functional, cell-based
[21] = test system: HepG2; test: Cytotoxicity against human HepG2 cells assessed as reduction in cell viability measured after 48 hrs in presence of CuCl2 by MTT assay; type: functional, cell-based; settings: HepG2, 48 h; summary of the method: as §4
[22] = test system: MCF7; test: Cytotoxicity against human MCF7 cells assessed as reduction in cell viability measured after 48 hrs in presence of CuCl2 by MTT assay; type: functional, cell-based; settings: MCF7, 48 h; summary of the method: as §4
[23] = test system: PANC-1; test: Cytotoxicity against human PANC-1 cells assessed as reduction in cell viability measured after 48 hrs in presence of CuCl2 by MTT assay; type: functional, cell-based; settings: PANC-1, 48 h; summary of the method: as §4
[24] = test system: HCT-116; test: Cytotoxicity against human HCT-116 cells assessed as reduction in cell viability measured after 48 hrs in presence of CuCl2 by MTT assay; type: functional, cell-based; settings: HCT-116, 48 h; summary of the method: as §4
[25] = test system: PC-3; test: Cytotoxicity against human PC-3 cells assessed as reduction in cell viability measured after 48 hrs in presence of CuCl2 by MTT assay; type: functional, cell-based; settings: PC-3, 48 h; summary of the method: as §4
[26] = test system: SW1990; test: Cytotoxicity against human SW1990 cells assessed as reduction in cell viability measured after 48 hrs in presence of CuCl2 by MTT assay; type: functional, cell-based; settings: SW1990, 48 h; summary of the method: as §4
[27] = test system: A549; test: Cytotoxicity against human A549 cells assessed as reduction in cell viability measured after 48 hrs in presence of FeCl3 by MTT assay; type: functional, cell-based; settings: A549, 48 h
[28] = test system: HeLa; test: Cytotoxicity against human HeLa cells assessed as reduction in cell viability measured after 48 hrs in presence of FeCl3 by MTT assay; type: functional, cell-based
[29] = test system: HepG2; test: Cytotoxicity against human HepG2 cells assessed as reduction in cell viability measured after 48 hrs in presence of FeCl3 by MTT assay; type: functional, cell-based; settings: HepG2, 48 h; summary of the method: as §4
[30] = test system: MCF7; test: Cytotoxicity against human MCF7 cells assessed as reduction in cell viability measured after 48 hrs in presence of FeCl3 by MTT assay; type: functional, cell-based; settings: MCF7, 48 h; summary of the method: as §4
[31] = test system: PANC-1; test: Cytotoxicity against human PANC-1 cells assessed as reduction in cell viability measured after 48 hrs in presence of FeCl3 by MTT assay; type: functional, cell-based; settings: PANC-1, 48 h; summary of the method: as §4
[32] = test system: HCT-116; test: Cytotoxicity against human HCT-116 cells assessed as reduction in cell viability measured after 48 hrs in presence of FeCl3 by MTT assay; type: functional, cell-based; settings: HCT-116, 48 h; summary of the method: as §4
[33] = test system: PC-3; test: Cytotoxicity against human PC-3 cells assessed as reduction in cell viability measured after 48 hrs in presence of FeCl3 by MTT assay; type: functional, cell-based; settings: PC-3, 48 h; summary of the method: as §4
[34] = test system: SW1990; test: Cytotoxicity against human SW1990 cells assessed as reduction in cell viability measured after 48 hrs in presence of FeCl3 by MTT assay; type: functional, cell-based; settings: SW1990, 48 h; summary of the method: as §4
[35] = Cytotoxicity against human H6C7 cells assessed as reduction in cell viability measured after 48 hrs by MTT assay; type: cell-based; settings: H6C7, 48 h; summary of the method: as §4
[36] = Cytotoxicity against human RWPE2 cells assessed as reduction in cell viability measured after 48 hrs by MTT assay; type: cell-based; settings: RWPE2, 48 h; summary of the method: as §4
[37] = test system: SW1990; test: Induction of apoptosis in human SW1990 cells at 12 uM measured after 24 hrs by Annexin V-FITC/propidium iodide staining based flow cytometry; type: functional, cell-based
Summary of the method: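 SW1990 cells seeded 5 × 10⁵ per well and grown 24 h, then treated 24 h at 8 or 12 µM. Optional 1 h pretreatment with 20 mM NAC or 50 µM carboxyl-PTIO before 12 µM treatment. Cells stained with annexin V-FITC 15 min and PI 5 min at room temperature in the dark, then analysed by flow cytometry. Mean ± SD, n = 3.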

[38] = test system: SW1990; test: Antitumor activity against human SW1990 cells xenografted in Balb/c nude mouse assessed as tumor size at 20 mg/kg, iv administered every 3 days measured after 21 days (reference value: 1.23 +/- 0.25 cm3); type: functional; settings: time 21 day
Summary of the method: (§5)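 Male BALB/c nude mice, 3–5 weeks old, given 1 × 10⁷ SW1990 cells subcutaneously; when tumors reached about 65 mm³, randomised to groups of eight. Saline vehicle control, dosing intravenously every three days. Tumor size monitored every two days for three weeks; tumors dissected at sacrifice on day 21, volume = d² × D/2 (d smallest, D largest diameter). Mean ± SD.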

[39] = test system: SW1990; test: Antitumor activity against human SW1990 cells xenografted in Balb/c nude mouse assessed as tumor growth inhibition at 20 mg/kg, iv administered every 3 days measured after 21 days relative to control; type: functional; settings: 504 h, time 21 day, read-out: TGI; summary of the method: as §5

For O=C(c1ccc2cccc(O)c2n1)N1CCC(Oc2no[n+]([O-])c2S(=O)(=O)c2ccccc2)CC1, the Activity [1] was “Dose-dependent effect”, the Activity [2] was “Dose-dependent effect” and the Drug metabolism [3] was “Metabolite_Detected”. The Drug metabolism [4] was “Metabolite_Detected”, the Activity [5] was “Active” and the Activity [6] was “Active”. For the same molecule, the Activity [7] was “Active”, the Activity [8] was “Active” and the Activity [9] was “Active”. For the same molecule, the Activity [10] was 82.3%, the IC50 [11] was 7.8 µM and the IC50 [12] was 33.9 µM. The IC50 [13] was 14.6 µM, the IC50 [14] was 15.4 µM and the IC50 [15] was 9.05 µM. For the same molecule, the IC50 [16] was 11.2 µM, the IC50 [17] was 10.4 µM and the IC50 [18] was 6.59 µM. For the same molecule, the IC50 [19] was 2.16 µM, the IC50 [20] was 9.77 µM and the IC50 [21] was 4.05 µM. For the same molecule, the IC50 [22] was 3.07 µM, the IC50 [23] was 1.32 µM and the IC50 [24] was 3.29 µM. For the same molecule, the IC50 [25] was 5.02 µM, the IC50 [26] was 0.79 µM and the IC50 [27] was 12.4 µM. The IC50 [28] was 37.9 µM, the IC50 [29] was 19.9 µM and the IC50 [30] was 17 µM. The IC50 [31] was 14.8 µM, the IC50 [32] was 17.2 µM and the IC50 [33] was 14.6 µM. For the same molecule, the IC50 [34] was 10.6 µM, the IC50 [35] was 13.2 µM and the IC50 [36] was 7.04 µM.

For Oc1cccc2cccnc12 [OXYQUINOLINE], the Activity [1] was “Dose-dependent effect”, the Activity [2] was “Dose-dependent effect” and the Activity [10] was 48%. The IC50 [11] was 31.2 µM, the IC50 [12] was > 50 µM and the IC50 [13] was > 50 µM. For the same molecule, the IC50 [14] was > 50 µM, the IC50 [15] was 24.5 µM and the IC50 [16] was 21.1 µM. For the same molecule, the IC50 [17] was 32 µM, the IC50 [18] was 32.1 µM and the IC50 [19] was 6.58 µM. It also gave an IC50 [20] of 35.6 µM, an IC50 [21] of 32.1 µM and an IC50 [22] of 21.1 µM. The IC50 [23] was 7.43 µM, the IC50 [24] was 7.25 µM and the IC50 [25] was 14.4 µM. For the same molecule, the IC50 [26] was 10.2 µM, the IC50 [27] was 32.6 µM and the IC50 [28] was > 50 µM. The IC50 [29] was > 50 µM, the IC50 [30] was > 50 µM and the IC50 [31] was 30.4 µM. The IC50 [32] was 26.3 µM, the IC50 [33] was > 50 µM and the IC50 [34] was > 50 µM. For the same molecule, the IC50 [35] was 20.1 µM, the IC50 [36] was 25.6 µM and the Activity [37] was “Active”. It also gave an Activity [38] of 0.68 cm3 and an inhibition in vivo at 20 mg/kg [39] of 44.7%.
